TAAR1 agonist: human TAAR1 agonists, primary screen, Fluo-8 calcium fluorescence, CHO RD-HGA16 cells | Trace amine-associated receptor 1 (Homo sapiens), Q96RJ0 | vehicle wells 0%, saturating PEA agonist 100% | activation, % at 3 µM | actives 0.99% (n = 360,000) | AID 624467, 2012;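 active = activation above the mean activation of all test compounds in the run plus 3 SD, cut at about 38% in these data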
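test system = CHO RD-HGA16 cells carrying human TAAR1 plus Gα16 | schedule = 17-24 h seeding, 75 min 37 °C dye, 30 min RT | compound dosing = 3 µM single concentration | control set = DMSO and PEA EC100 | replicates = n 1 | signal = Fluo-8 fluorescence, 5 s baseline then 140 s kinetic read | measure = percent activation vs PEA EC100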
OX1R antag-1: OX1R (HCRTR1) antagonists, primary screen, fluorescence, CHO/OX1R cells, Fluo-8 calcium, orexin A | Fluo-8 calcium fluorescence | inhibition, % at 5 µM | actives 0.43% (n = 330,000) | AID 434989, 2010;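 active = inhibition above its plate's threshold, mean inhibition of all tested compounds on the plate plus 3 SD, cut at about 37% in these data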
Target sequence (O43613 whole entry, looked up): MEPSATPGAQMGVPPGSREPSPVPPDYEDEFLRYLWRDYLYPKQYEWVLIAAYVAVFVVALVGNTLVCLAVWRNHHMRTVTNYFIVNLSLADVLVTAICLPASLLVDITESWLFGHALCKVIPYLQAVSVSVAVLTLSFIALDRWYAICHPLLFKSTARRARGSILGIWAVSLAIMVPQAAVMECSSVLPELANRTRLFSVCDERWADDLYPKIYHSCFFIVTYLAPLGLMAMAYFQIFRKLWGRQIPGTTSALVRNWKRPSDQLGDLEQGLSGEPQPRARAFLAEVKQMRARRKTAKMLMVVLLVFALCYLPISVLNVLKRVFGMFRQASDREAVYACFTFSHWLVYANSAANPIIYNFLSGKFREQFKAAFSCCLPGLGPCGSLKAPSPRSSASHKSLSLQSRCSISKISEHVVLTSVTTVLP
GPR7 antagonist: GPR7 receptor antagonists, primary screen, cell-based, fluorescence, single concentration | Neuropeptides B/W receptor type 1 (Homo sapiens), P48145 | GPR7-expressing cells, fluorescence antagonist assay | inhibition, % at 4.4 µM | actives 1.1% (n = 290,000) | AID 1861, 2009; in the data active = inhibition above about 16%, passing the limit was not always enough;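 note: cells stimulated with the agonist NPW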
Target sequence (P48145 whole entry, looked up): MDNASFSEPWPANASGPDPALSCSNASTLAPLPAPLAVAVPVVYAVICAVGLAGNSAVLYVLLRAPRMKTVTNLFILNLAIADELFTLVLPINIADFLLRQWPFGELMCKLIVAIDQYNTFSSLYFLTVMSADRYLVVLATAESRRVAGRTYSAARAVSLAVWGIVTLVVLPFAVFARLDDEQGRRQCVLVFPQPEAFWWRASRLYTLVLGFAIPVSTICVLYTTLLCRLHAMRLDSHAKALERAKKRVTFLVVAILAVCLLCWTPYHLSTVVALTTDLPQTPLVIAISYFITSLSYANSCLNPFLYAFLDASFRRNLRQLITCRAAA
OX1R antag-2: antagonists of human orexin 1 receptor (OX1R); Orexin/Hypocretin receptor type 1 (Homo sapiens), O43613; OX1R-expressing cells, FRET antagonist read-out; inhibition, % at 6.6 µM; actives 1.8% (n = 330,000); AID 485270, 2010; in the data active = inhibition mostly above about 38%, no sharp cut-off; inactive = mostly below about 40%
TAAR1 antag: human TAAR1 antagonists, primary screen, Fluo-8 calcium fluorescence, CHO RD-HGA16 cells; Trace amine-associated receptor 1 (Homo sapiens), Q96RJ0; antagonist; inhibition, % at 3 µM; actives 1.5% (n = 360,000); AID 624466, 2012;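 active = inhibition above a per-plate cutoff, the mean inhibition of test compounds on that plate plus 3 SD, cut at about 49% in these data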
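System: CHO RD-HGA16 cells bearing hTAAR1. Reagent: EC80 β-phenethylamine stimulus. Schedule: seeding 17-24 h prior, 75-min 37 °C, 30-min RT dye loading. Signal: Fluo-8 intracellular calcium dye fluorescence, real-time kinetic reads. Read-out: % inhibition from peak post-agonist over basal fluorescence ratio. Benchmarks: vehicle wells and EC80 agonist wells. Replicates: n of 1.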
CHO parental Ca: ATP-evoked calcium signal inhibitors, parental CHO, primary screen, counter-screen for OX1R antagonist project, cell-based, fluorescence, Fluo-8 calcium dye | parental CHO-K1, ATP-induced calcium, Fluo-8 fluorescence | inhibition, % at 5.6 µM | actives 0.63% (n = 330,000);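 active = inhibition above that plate's mean sample inhibition plus 3 SD, cut at about 26% in these data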
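material = parental CHO cells | also added = ATP as calcium-mobilizing challenge | dosing = single point at 5.6 µM | detection = intracellular calcium via Fluo-8 no-wash fluorescent dye | read-out = % inhibition | benchmarks = low control ATP plus DMSO, high control DMSO only | repeats = one well per compound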
Of the large screens only hits and unclear results are named; the others gave an inactive call. Shown are actives, neighbours in structure and some others; about 4.6% of the full set was active somewhere.

CC(C)CCNC(=O)C(c1cccnc1)N(CCc1ccccc1)C(=O)Cn1nnc2ccccc21 (stereo unspecified)	TAAR1 agonist 39
Cc1cc(C)nc(SCC(=O)Nc2ccnc3ccccc23)n1	CHO parental Ca 36
COC(=O)c1ccc(-c2cccc(CN3CCN(c4ncc(Cc5ccccc5)cn4)CC3)c2)cc1	none (no result: OX1R antag-1, GPR7 antagonist, OX1R antag-2, CHO parental Ca)
COC(=O)c1ccccc1NN=Nc1ccccc1[N+](=O)[O-]	none (no result: OX1R antag-1, GPR7 antagonist, OX1R antag-2, CHO parental Ca)
CC(=O)OC1CCC2(C)C(COc3ccc4ccc(=O)oc4c3)C(C)(O)CCC2C1(C)C (stereo unspecified)	TAAR1 antag 56
Cc1nnc(N/N=C/c2c(Cl)cccc2Cl)n1N	OX1R antag-2 61
CC(=O)N1CC(C)Sc2ccc(S(=O)(=O)NCCc3ccccc3)cc21 (stereo unspecified)	TAAR1 agonist 43.6
CCOc1ccc(S(=O)(=O)Nc2cnc3ccccc3c2)cc1	CHO parental Ca 35
COc1cc(NC(=O)Cc2ccccc2)cc(OC)c1	none
COc1ccc(NC(=O)Nc2cccc(C(F)(F)F)c2)cn1	OX1R antag-1 47, CHO parental Ca 41
COc1ccc(C2SCCN2S(=O)(=O)c2ccc(F)cc2)cc1OC (stereo unspecified)	OX1R antag-2 37
COc1ccc(CNC(=O)N2CCc3ccccc3C2)cc1Cl	none
CCOc1ccccc1NC(=O)C(Sc1ccccc1)c1ccccc1 (stereo unspecified)	OX1R antag-1 59, TAAR1 antag 57, CHO parental Ca 57
O=C(Nc1cccc(Cl)c1)ON1CCCCC1	none (no result: OX1R antag-1, GPR7 antagonist, OX1R antag-2, CHO parental Ca)
Oc1ccc(Cl)cc1C=Nc1ccc2c3c(cccc13)CC2	OX1R antag-1 62, CHO parental Ca 59
CCCCCCCCN1C(=O)[C@@H](CC(=O)NCc2cccc3ccccc23)C[C@@]2(C(=O)OC)C1=C[C@H](C1CCCC1)O[C@@H]2C	none (no result: OX1R antag-1, GPR7 antagonist, OX1R antag-2, CHO parental Ca)
O=c1[nH][nH]c2c1[C@H](CCc1cccc(Cl)c1)O[C@H](CCc1ccccc1)C2	none (no result: OX1R antag-1, GPR7 antagonist, OX1R antag-2, CHO parental Ca)
COc1cc(OC)c2c(=O)cc(-c3ccccc3)oc2c1	OX1R antag-2 44
O=C(N/N=C/C(Cl)=C/c1ccc([N+](=O)[O-])cc1)C(=O)Nc1cccc(C(=O)O)c1	OX1R antag-2 66
Cc1sc2nc(CSC(C)C(=O)N(C)CC(=O)Nc3ccccc3C(F)(F)F)[nH]c(=O)c2c1C (stereo unspecified)	OX1R antag-2 71 (no result: GPR7 antagonist)
CC(C)(C)OC(=O)NCCCCCNC(=O)c1nc[nH]c1C(=O)N1CCN(c2ccccc2)CC1	TAAR1 antag 50 (no result: GPR7 antagonist)
CCOC(=O)c1cnc(SCC(=O)Nc2cc(OC)ccc2OC)nc1N	CHO parental Ca 33.8
COc1cc(Nc2ccccc2Cl)c([N+](=O)[O-])nc1[N+](=O)[O-]	OX1R antag-2 41
O=C(Nc1cccnc1)c1ccc(-c2ccc(Cl)cc2)o1	none
COc1ccc(-c2cc(NC(=O)Cc3c[nH]c4ccccc34)ccc2N(C)c2cccnc2)cc1F	none (no result: OX1R antag-1, GPR7 antagonist, OX1R antag-2, CHO parental Ca)
CCOC(=O)c1c(C)n(C)c2ccc(OC(=O)c3ccoc3)cc12	GPR7 antagonist 16
O=C(COC(=O)c1cc(Cl)ccc1O)NCCNC(=O)COC(=O)c1cc(Cl)ccc1O	none
CC(C)(C)c1ccc(-n2ncc3c2CCCC3NC(=O)C2(C(N)=O)CC2)cc1 (stereo unspecified)	CHO parental Ca 42.9
CCCOc1cccc(-c2cc(C(=O)N/N=C/c3cccnc3)c3ccccc3n2)c1	TAAR1 antag 54 (no result: OX1R antag-1, OX1R antag-2, CHO parental Ca)
CC(=O)c1ccc(NC(=O)Nc2ccc(NS(=O)(=O)c3ccc(C)cc3)cc2)cc1	TAAR1 antag 56
CCCN(CCC)CCCNC(=O)C1CCN(S(=O)(=O)c2cccc3nsnc23)CC1	OX1R antag-2 40
COC(=O)c1cc(NC(=O)CN(c2ccccc2OC)S(=O)(=O)c2ccccc2)ccc1Cl	TAAR1 antag 51.2
COc1ccccc1NC(=O)/C=C/c1ccc2c(c1)OCO2	none
COCc1cc(N2CCN(C(=O)OC(C)(C)C)C[C@H]2C)ccc1N1CCS(=O)(=O)CC1	none (no result: OX1R antag-1, GPR7 antagonist, OX1R antag-2, CHO parental Ca)
Cc1cccc(C=Nc2ccc3c4c(cccc24)CC3)c1O	OX1R antag-1 54, CHO parental Ca 39
COC(=O)[C@]12C[C@H](CC(=O)NCCCCc3ccccc3)C(=O)N(Cc3ccccc3)C1=C[C@H](C(C)(C)C)O[C@@H]2C	none (no result: OX1R antag-1, GPR7 antagonist, OX1R antag-2, CHO parental Ca)
O=C(NCCc1cccs1)C1CC(c2c(Cl)cccc2Cl)=NO1 (stereo unspecified)	TAAR1 agonist 46.6
COc1ccc(Cl)cc1N(CC(=O)NC1CC1)S(=O)(=O)c1ccc(C)c([N+](=O)[O-])c1	none
O=C(Nc1ccccc1)c1ccc[n+](Cc2ccc([N+](=O)[O-])cc2)c1	OX1R antag-2 63
Nc1ncncc1-c1ccc(F)cc1	none (no result: OX1R antag-1, GPR7 antagonist, OX1R antag-2, CHO parental Ca)
Cc1ccc(C2NC(=O)c3n[nH]c(C(C)C)c32)cc1 (stereo unspecified)	none (no result: OX1R antag-1, GPR7 antagonist, OX1R antag-2, CHO parental Ca)
CC(=O)N1CCC(c2nc3ccccc3n2C(C)C(=O)NCc2ccccc2)CC1 (stereo unspecified)	none (no result: OX1R antag-1, GPR7 antagonist, OX1R antag-2, CHO parental Ca)
O=C(c1ccco1)N1CCN(Cc2nc3ccc([N+](=O)[O-])cc3c(=O)n2-c2ccccc2F)CC1	TAAR1 antag 68.7
CCOc1ccccc1N(CC(=O)Nc1ccc(OC)cc1)S(=O)(=O)c1ccccc1	none
CCOC(=O)c1ccc(NS(=O)(=O)c2cc(C)ccc2OC)cc1	CHO parental Ca 24
O=c1oc2ccccc2c(NCc2ccccc2F)c1[N+](=O)[O-]	none
CSCCC(NC(=O)c1ccc([N+](=O)[O-])cc1Cl)C(=O)OC1CCCCC1=O (stereo unspecified)	OX1R antag-2 67
CC(=O)c1ccc(NC(=O)c2ccc(C)c(S(=O)(=O)N3CCOCC3)c2)cc1	none
COc1ccc(NC(=O)CSc2nc3c(c(-c4cccs4)c2C#N)CN(C)CC3)cc1OC	none
CSc1cccc(NS(=O)(=O)c2ccc3c(c2)CCN3C(C)=O)c1	CHO parental Ca 64
CCOC(=O)/C(=C\Nc1cccc(OCc2ccccc2)c1)NC(=O)c1ccccc1	none (no result: OX1R antag-1, GPR7 antagonist, OX1R antag-2, CHO parental Ca)
COC(=O)[C@]12C[C@H](CC(=O)N3CCOCC3)C(=O)N(CCc3ccc(OC)c(OC)c3)C1=C[C@H](C(C)(C)C)O[C@@H]2C	none (no result: OX1R antag-1, GPR7 antagonist, OX1R antag-2, CHO parental Ca)
O=S(=O)(Nc1nc2ccccc2nc1Cl)c1cccc(C(F)(F)F)c1	OX1R antag-2 50.5
O=C(O)c1ccc(NC(=O)c2cn(-c3ccccc3)nc2-c2cccc(Cl)c2)cc1	TAAR1 antag 52
C[C@H](O)C#Cc1ccc2c(c1)O[C@@H](CN(C)Cc1ccc(-c3ccccc3)cc1)[C@H](C)CN([C@@H](C)CO)S2(=O)=O	TAAR1 antag 51 (no result: OX1R antag-1, GPR7 antagonist, OX1R antag-2, CHO parental Ca)

From PubChem BioAssay
